Assay: Phase 1 pharmacokinetics of ilorasertib in plasma
Type: in vivo, human
Settings: for AUC(0-t) / Cmax / Tmax / half-life / AUC(0-inf): human, plasma; for half-life: t1/2, arm D
In short: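 Arm A patients took oral test compound once weekly, in the morning, on days 1, 8 and 15 of 28-day cycles, at 10–690 mg. Plasma was sampled intensively up to 72 h after dosing on days 1 and 15. Noncompartmental analysis gave Cmax, Tmax, t½, AUCt and AUC∞, plus dose-normalized values. Results are summarized by dose level as mean ± SD, with individual values where N=1.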

[1] = arm A, oral once weekly, first dose, 10 mg, N=3, mean ± SD
[2] = arm A, oral once weekly, first dose, 20 mg, N=1
[3] = arm A, oral once weekly, first dose, 40 mg, N=1
[4] = arm A, oral once weekly, first dose, 80 mg, N=2, mean ± SD
[5] = arm A, oral once weekly, first dose, 160 mg, N=3, mean ± SD
[6] = arm A, oral once weekly, first dose, 240 mg, N=5, mean ± SD
[7] = arm A, oral once weekly, first dose, 340 mg, N=3, mean ± SD
[8] = arm A, oral once weekly, first dose, 440 mg, N=4, mean ± SD
[9] = arm A, oral once weekly, first dose, 540 mg, N=3, mean ± SD
[10] = arm A, oral once weekly, first dose, 640 mg, N=6, mean ± SD
[11] = arm A, oral once weekly, first dose, 690 mg, N=1
[12] = arm A, oral once weekly, first dose, all doses, N=32, mean ± SD
[13] = iv, 32 mg, arm D, IV infusion, 32 mg, day 1, N=4, mean ± SD
[14] = iv, 32 mg, arm D, IV infusion, 32 mg, day 15, N=3, mean ± SD
[15] = po, 40 mg, arm A, oral once weekly, first dose, N=1

## Nc1ncc(-c2cnn(CCO)c2)c2scc(-c3ccc(NC(=O)Nc4cccc(F)c4)cc3)c12 [Ilorasertib]
Arm A, oral
  coefficient of variation for dose-normalized Cmax: approximately 66%
[1]
  AUC0–24/D (dose-normalized AUC0–24): 65.8 ± 35.0 ng·h/mL/mg
  AUC∞/D (dose-normalized AUC∞): 70.9 ± 37.9 ng·h/mL/mg
  Cmax/D (dose-normalized Cmax): 3.74 ± 1.56 ng/mL/mg
[2]
  AUC0–24/D (dose-normalized AUC0–24): 27.2 ng·h/mL/mg
  AUC∞/D (dose-normalized AUC∞): 28.5 ng·h/mL/mg
  Cmax/D (dose-normalized Cmax): 2.98 ng/mL/mg
[3]
  AUC0–24/D (dose-normalized AUC0–24): 43.9 ng·h/mL/mg
  AUC∞/D (dose-normalized AUC∞): 45.8 ng·h/mL/mg
  Cmax/D (dose-normalized Cmax): 4.95 ng/mL/mg
[4]
  AUC0–24/D (dose-normalized AUC0–24): 15.2 ± 5.10 ng·h/mL/mg
  AUC∞/D (dose-normalized AUC∞): 15.7 ± 5.18 ng·h/mL/mg
  Cmax/D (dose-normalized Cmax): 1.44 ± 4.90 ng/mL/mg
[5]
  AUC0–24/D (dose-normalized AUC0–24): 19.4 ± 8.86 ng·h/mL/mg
  AUC∞/D (dose-normalized AUC∞): 20.2 ± 9.28 ng·h/mL/mg
  Cmax/D (dose-normalized Cmax): 1.86 ± 0.98 ng/mL/mg
[6]
  AUC0–24/D (dose-normalized AUC0–24): 16.6 ± 12.4 ng·h/mL/mg
  AUC∞/D (dose-normalized AUC∞): 17.5 ± 13.5 ng·h/mL/mg
  Cmax/D (dose-normalized Cmax): 1.22 ± 0.59 ng/mL/mg
[7]
  AUC0–24/D (dose-normalized AUC0–24): 16.9 ± 2.56 ng·h/mL/mg
  AUC∞/D (dose-normalized AUC∞): 17.7 ± 2.09 ng·h/mL/mg
  Cmax/D (dose-normalized Cmax): 1.74 ± 1.0 ng/mL/mg
[8]
  AUC0–24/D (dose-normalized AUC0–24): 30.7 ± 17.1 ng·h/mL/mg
  AUC∞/D (dose-normalized AUC∞): 32.1 ± 18.0 ng·h/mL/mg
  Cmax/D (dose-normalized Cmax): 2.88 ± 1.89 ng/mL/mg
[9]
  AUC0–24/D (dose-normalized AUC0–24): 10.7 ± 2.0 ng·h/mL/mg
  AUC∞/D (dose-normalized AUC∞): 11.1 ± 2.28 ng·h/mL/mg
  Cmax/D (dose-normalized Cmax): 0.964 ± 0.183 ng/mL/mg
[10]
  AUC0–24/D (dose-normalized AUC0–24): 30.7 ± 23.1 ng·h/mL/mg
  AUC∞/D (dose-normalized AUC∞): 31.7 ± 23.4 ng·h/mL/mg
  Cmax/D (dose-normalized Cmax): 2.42 ± 1.57 ng/mL/mg
[11]
  AUC0–24/D (dose-normalized AUC0–24): 11.7 ng·h/mL/mg
  AUC∞/D (dose-normalized AUC∞): 12.3 ng·h/mL/mg
  Cmax/D (dose-normalized Cmax): 1.22 ng/mL/mg
[12]
  AUC0–24/D (dose-normalized AUC0–24): 26.3 ± 21.3 ng·h/mL/mg
  AUC∞/D (dose-normalized AUC∞): 27.6 ± 22.7 ng·h/mL/mg
  Cmax/D (dose-normalized Cmax): 2.16 ± 1.43 ng/mL/mg
Arm B, between days 1 and 15, multiple doses
  accumulation of study drug: no apparent accumulation
Arm C, oral ilorasertib with azacitidine
  pharmacokinetic interaction between ilorasertib and azacitidine: no apparent pharmacokinetic drug-drug interaction
Arm D, IV dosing
  time of peak plasma concentrations: end of the 4-hour infusion
iv, 32 mg, AUC0–24, arm D, IV infusion, 32 mg, day 1, N=4, mean ± SD
  AUC(0-t): 4980 ± 3900 ng·h/mL
iv, 32 mg, AUC0–24, arm D, IV infusion, 32 mg, day 15, N=3, mean ± SD
  AUC(0-t): 8220 ± 9110 ng·h/mL
[13]
  Cmax: 587 ± 360 ng/mL
  Tmax: 4.1 ± 0.3 h
[14]
  Cmax: 414 ± 140 ng/mL
  Tmax: 3.9 h
iv, 32 mg, IV infusion, 32 mg, day 1, N=4
  half-life: 6.2 ± 5.1 h
iv, 32 mg, IV infusion, 32 mg, day 15, N=3
  half-life: 5.8 ± 20.6 h
po, 10 mg
  AUC(0-inf): 710 ± 380 ng·h/mL
po, 10 mg, AUC0–24, arm A, oral once weekly, first dose, N=3, mean ± SD
  AUC(0-t): 660 ± 350 ng·h/mL
po, 20 mg
  AUC(0-inf): 570 ng·h/mL
po, 20 mg, arm A, oral once weekly, first dose, N=1
  Cmax: 60 ng/mL
po, 40 mg
  AUC(0-inf): 1830 ng·h/mL
[15]
  Cmax: 198 ng/mL
  Tmax: 3 h
po, 80 mg
  AUC(0-inf): 1260 ± 410 ng·h/mL
  AUC(0-t): 1220 ± 410 ng·h/mL
po, 160 mg
  AUC(0-inf): 3240 ± 1490 ng·h/mL
po, 240 mg
  AUC(0-inf): 4190 ± 3230 ng·h/mL
po, 320 mg, AUC0–24, arm B, oral twice weekly, 320 mg, day 1, N=6, mean ± SD
  AUC(0-t): 29700 ± 19000 ng·h/mL
po, 320 mg, AUC0–24, arm B, oral twice weekly, 320 mg, day 15, N=4, mean ± SD
  AUC(0-t): 30700 ± 15000 ng·h/mL
po, 340 mg
  AUC(0-inf): 6010 ± 710 ng·h/mL
po, 440 mg
  AUC(0-inf): 14100 ± 7940 ng·h/mL

— publication PMC5563391 (Investigational new drugs, 2015)
